Reference: ChEMBL document CHEMBL5678798 (Clin Cancer Res, 2009)
Calls of active or inactive are those of the source. The calls are words filed in the database; no cut-off is given here.

Assays:
A673 = test: Antiproliferative activity against human A673 cells assessed as reduction in cell viability after 72 hrs by CellTiter-Glo assay; type: functional, cell-based; details: A673, 72 h
Method in brief: (§1)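 Cells seeded in 96-well plates, left overnight at 37°C, then exposed to a range of test concentrations for 72 h. Viability read by CellTiter-Glo luminescence; IC50 from four-parameter curve fit. Lines kept at 37°C, 5% CO2, in recommended growth medium.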

SK-N-MC = test: Antiproliferative activity against human SK-N-MC cells assessed as reduction in cell viability after 72 hrs by CellTiter-Glo assay; type: functional, cell-based; method in brief: as §1
MX1 = test: Antiproliferative activity against human MX1 cells assessed as reduction in cell viability after 72 hrs by CellTiter-Glo assay; type: functional, cell-based; details: MX1, 72 h; method in brief: as §1
HeLa = test: Antiproliferative activity against human HeLa cells assessed as reduction in cell viability after 72 hrs by CellTiter-Glo assay; type: functional, cell-based; method in brief: as §1
COLO 205 = test: Induction of cell cycle arrest in human COLO 205 cells assessed as decrease in cells accumulation at G2/M phase at 0.03 to 10 uM incubated for 24 to 48 hrs by propidium iodide staining based flow cytometric analysis; type: functional; details: dose 0.03-10 µM, time lower 24.0 hrs, time upper […]
Method in brief: (§2)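 COLO 205, MCF-7 or NCI-H929 cells seeded in 96-well plates overnight at 37°C, then exposed to DMSO or increasing compound concentrations for 24 or 48 h. Fixed and stained with propidium iodide (Vindelov method), then analysed by flow cytometry for sub-G1, G1, S and G2-M fractions. Experiment repeated twice.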

MCF7 = test: Induction of cell cycle arrest in human MCF7 cells assessed as decrease in cells accumulation at S phase at 0.03 to 10 uM incubated for 24 to 48 hrs by propidium iodide staining based flow cytometric analysis; type: functional; details: dose 0.03-10 µM, time lower 24.0 hrs, time upper […]; method in brief: as §2
NCI-H929 = test: Induction of cell cycle arrest in human NCI-H929 cells assessed as effect on sub-2N-DNA content at 0.03 to 10 uM incubated for 24 to 48 hrs by propidium iodide staining based flow cytometric analysis; type: functional; details: dose 0.03-10 µM, time lower 24.0 hrs, time upper […]; method in brief: as §2
[1] = In vivo inhibition of IGF1R in mouse NIH-3T3/LISN cells implanted in IGF1-stimulated nu/nu CD-1 mouse assessed as reduction in IGF1R phosphorylation at 30 mg/kg, po pretreated for 4 to 8 hrs followed by IGF1 stimulation and measured after 10 min by […] relative to control; type: functional; details: time 240-490 min
Method in brief: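 Time course: tumor-bearing female nu/nu CD-1 mice, three per group, given a single oral 30 mg/kg dose or vehicle. IGF-I given 10 min before blood and tumor collection at each time point. Tumor phospho-IGF-IR/total IGF-IR measured by capture-plate europium phosphotyrosine assay and expressed as % of ligand-stimulated control.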

[2] = In vivo inhibition of IGF1R in mouse NIH-3T3/LISN cells xenografted in IGF1-stimulated nu/nu CD-1 mouse assessed as reduction in IGF1R phosphorylation at 3 umol/L blood compound concentration pretreated for 1 to 72 hrs followed by IGF1 stimulation and measured after 10 min by […] relative to control; type: functional; details: dose 3 µmol/L; time 60-4330 min; at 3 µM
[3] = target: Glycogen synthase kinase-3 beta (Homo sapiens, UniProt P49841); test: Inhibition of GSK3beta (unknown origin)
[4] = target: Protein kinase C epsilon type (Homo sapiens, UniProt Q02156); test: Inhibition of PKCepsilon (unknown origin)
[5] = target: Ribosomal protein S6 kinase alpha-1 (Homo sapiens, UniProt Q15418); test: Inhibition of RSK1 (unknown origin)
[6] = target: Tyrosine-protein kinase BTK (Homo sapiens, UniProt Q06187); test: Inhibition of N-terminal His6-tagged recombinant full-length human BTK expressed in baculovirus infected Sf21 cells at 0.3 uM by filter binding assay relative to control
Method in brief: (§3)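 Outsourced single-concentration screen in a commercial panel of 233 protein kinases, run as radiometric filter-binding activity assays. Test agent was tested at 0.3 or 3 µmol/L, as given in each line, from a 10 mmol/L DMSO stock. Activity is expressed as percent inhibition relative to control.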

[7] = target: Macrophage colony-stimulating factor 1 receptor (Homo sapiens) (UniProt P07333); test: Inhibition of N-terminal His6-tagged recombinant human Fms (538 to end residues) expressed in baculovirus infected Sf21 cells at 0.3 uM by filter binding assay relative to control
[8] = target: Serine/threonine-protein kinase TBK1 (Homo sapiens) (UniProt Q9UHD2); test: Inhibition of N-terminal His6-tagged recombinant full-length human TBK1 expressed in baculovirus infected Sf21 cells at 0.3 uM by filter binding assay relative to control; method in brief: as §3
[9] = target: Tyrosine-protein kinase Yes (Homo sapiens) (UniProt P07947); test: Inhibition of N-terminal His6 tagged recombinant full-length human Yes expressed in baculovirus infected Sf21 cells at 0.3 uM by filter binding assay relative to control; method in brief: as §3
[10] = target: Tyrosine-protein kinase ABL2 (Homo sapiens) (UniProt P42684); test: Inhibition of N-terminal His6-tagged recombinant human Arg (38 to end residues) expressed in baculovirus infected Sf21 cells at 3 uM by filter binding assay relative to control
[11] = target: Protein-tyrosine kinase 6 (Homo sapiens) (UniProt Q13882); test: Inhibition of N-terminal His6-tagged recombinant full-length human BRK expressed in baculovirus infected Sf21 cells at 3 uM by filter binding assay relative to control
[12] = target: Serine/threonine-protein kinase 17A (Homo sapiens) (UniProt Q9UEE5); test: Inhibition of N-terminal 6His-tagged recombinant full-length human DRAK1 expressed in baculovirus infected Sf21 cells at 3 uM by filter binding assay relative to control
Method in brief: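 KinaseProfiler panel of 233 kinases: radiometric filter-binding activity assays with compound at 0.3 or 3 µmol/L. Read-out is percent inhibition.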

[13] = target: Protein kinase C alpha type (Homo sapiens) (UniProt P17252); test: Inhibition of N-terminal His6 tagged recombinant full-length human PKCalpha expressed in baculovirus infected Sf21 cells at 3 uM by filter binding assay relative to control; method in brief: as §3
[14] = target: Death-associated protein kinase 3 (Homo sapiens) (UniProt O43293); test: Inhibition of N-terminal GST tagged recombinant human ZIPK (1 to 290 residues) expressed in Escherichia coli at 3 uM by filter binding assay relative to control; method in brief: as §3
[15] = target: Tyrosine-protein kinase Fer (Homo sapiens, UniProt P16591); test: Inhibition of N-terminal His6 tagged recombinant human Fer (541 to end residues) expressed in baculovirus infected Sf21 cells by filter binding assay
[16] = target: PAS domain-containing serine/threonine-protein kinase (Homo sapiens, UniProt Q96RG2); test: Inhibition of human PASK by filter binding assay
[17] = target: Tyrosine-protein kinase FRK (Homo sapiens, UniProt P42685); test: Inhibition of N-terminal 6His-tagged recombinant human PTK5 (218 to end residues) expressed in baculovirus infected Sf21 cells by filter binding assay
[18] = target: High affinity nerve growth factor receptor (Homo sapiens, UniProt P04629); test: Inhibition of N-terminal His6-tagged recombinant human TrkA (440 to end residues) expressed in baculovirus infected Sf21 cells by filter binding assay

Sequence of Serine/threonine-protein kinase 17A (Homo sapiens) (Q9UEE5 whole entry): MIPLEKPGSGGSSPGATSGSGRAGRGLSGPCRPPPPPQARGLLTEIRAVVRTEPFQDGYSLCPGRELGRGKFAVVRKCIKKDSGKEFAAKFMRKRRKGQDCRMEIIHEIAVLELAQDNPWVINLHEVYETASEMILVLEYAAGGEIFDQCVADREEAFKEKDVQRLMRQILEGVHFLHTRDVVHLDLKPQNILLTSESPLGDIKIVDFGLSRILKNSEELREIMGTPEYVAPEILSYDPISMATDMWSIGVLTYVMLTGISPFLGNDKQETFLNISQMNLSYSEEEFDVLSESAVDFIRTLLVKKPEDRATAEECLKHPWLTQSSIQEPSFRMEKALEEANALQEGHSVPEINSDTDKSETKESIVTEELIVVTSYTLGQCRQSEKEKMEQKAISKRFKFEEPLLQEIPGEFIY
Sequence of Tyrosine-protein kinase BTK (Q06187 whole entry): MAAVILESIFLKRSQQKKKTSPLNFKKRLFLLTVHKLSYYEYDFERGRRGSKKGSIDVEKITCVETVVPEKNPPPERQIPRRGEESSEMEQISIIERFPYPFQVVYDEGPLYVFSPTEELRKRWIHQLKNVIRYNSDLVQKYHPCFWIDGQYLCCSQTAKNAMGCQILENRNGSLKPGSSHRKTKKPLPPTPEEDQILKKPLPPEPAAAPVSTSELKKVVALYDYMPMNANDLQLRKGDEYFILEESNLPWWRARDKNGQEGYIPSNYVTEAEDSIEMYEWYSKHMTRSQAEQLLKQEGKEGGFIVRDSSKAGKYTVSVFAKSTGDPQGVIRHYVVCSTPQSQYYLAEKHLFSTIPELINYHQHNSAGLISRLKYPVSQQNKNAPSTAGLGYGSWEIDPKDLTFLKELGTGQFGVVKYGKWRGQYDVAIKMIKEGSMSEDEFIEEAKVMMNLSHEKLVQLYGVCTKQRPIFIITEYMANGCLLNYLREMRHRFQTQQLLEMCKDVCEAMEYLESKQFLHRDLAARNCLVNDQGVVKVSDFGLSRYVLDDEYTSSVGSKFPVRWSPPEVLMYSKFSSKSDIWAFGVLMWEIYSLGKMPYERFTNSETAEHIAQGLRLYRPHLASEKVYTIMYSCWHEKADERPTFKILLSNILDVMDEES
Sequence of Tyrosine-protein kinase FRK (P42685 whole entry): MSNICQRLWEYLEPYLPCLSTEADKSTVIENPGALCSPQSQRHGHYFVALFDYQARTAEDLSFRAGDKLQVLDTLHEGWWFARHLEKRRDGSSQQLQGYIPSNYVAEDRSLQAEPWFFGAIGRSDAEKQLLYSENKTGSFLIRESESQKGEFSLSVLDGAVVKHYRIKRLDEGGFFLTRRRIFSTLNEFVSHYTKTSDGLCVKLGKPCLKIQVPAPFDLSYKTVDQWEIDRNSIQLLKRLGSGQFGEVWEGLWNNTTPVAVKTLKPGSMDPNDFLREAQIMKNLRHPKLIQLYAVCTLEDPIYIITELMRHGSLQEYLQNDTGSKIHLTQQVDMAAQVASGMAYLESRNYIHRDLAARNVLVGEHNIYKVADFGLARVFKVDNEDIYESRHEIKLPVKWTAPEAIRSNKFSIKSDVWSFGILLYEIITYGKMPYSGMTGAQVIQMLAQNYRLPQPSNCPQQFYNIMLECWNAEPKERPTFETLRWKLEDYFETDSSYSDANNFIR
Sequence of Tyrosine-protein kinase Fer (P16591 whole entry, the tested form may be a part): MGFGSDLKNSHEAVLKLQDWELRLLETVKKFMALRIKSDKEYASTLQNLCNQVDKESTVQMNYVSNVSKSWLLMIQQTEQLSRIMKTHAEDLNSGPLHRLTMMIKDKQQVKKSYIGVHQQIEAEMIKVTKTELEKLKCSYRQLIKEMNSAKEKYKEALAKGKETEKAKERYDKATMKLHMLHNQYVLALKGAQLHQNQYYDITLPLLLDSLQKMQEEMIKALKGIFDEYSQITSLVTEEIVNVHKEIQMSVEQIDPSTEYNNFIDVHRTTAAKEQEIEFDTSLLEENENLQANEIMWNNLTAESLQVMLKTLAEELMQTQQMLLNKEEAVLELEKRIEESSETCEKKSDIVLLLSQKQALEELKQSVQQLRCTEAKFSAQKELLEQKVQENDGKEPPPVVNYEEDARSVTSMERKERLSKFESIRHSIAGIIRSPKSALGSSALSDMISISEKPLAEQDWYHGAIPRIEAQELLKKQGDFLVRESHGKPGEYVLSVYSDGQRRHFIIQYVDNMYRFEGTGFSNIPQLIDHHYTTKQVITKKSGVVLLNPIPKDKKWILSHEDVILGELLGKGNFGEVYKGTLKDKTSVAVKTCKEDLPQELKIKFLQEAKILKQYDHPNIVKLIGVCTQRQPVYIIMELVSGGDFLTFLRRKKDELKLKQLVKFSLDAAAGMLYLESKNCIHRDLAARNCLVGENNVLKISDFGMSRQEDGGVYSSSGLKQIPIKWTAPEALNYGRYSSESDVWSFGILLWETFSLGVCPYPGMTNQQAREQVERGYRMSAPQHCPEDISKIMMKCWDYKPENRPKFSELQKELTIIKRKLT
Sequence of Death-associated protein kinase 3 (Homo sapiens) (O43293 whole entry, looked up, the tested form may be a part): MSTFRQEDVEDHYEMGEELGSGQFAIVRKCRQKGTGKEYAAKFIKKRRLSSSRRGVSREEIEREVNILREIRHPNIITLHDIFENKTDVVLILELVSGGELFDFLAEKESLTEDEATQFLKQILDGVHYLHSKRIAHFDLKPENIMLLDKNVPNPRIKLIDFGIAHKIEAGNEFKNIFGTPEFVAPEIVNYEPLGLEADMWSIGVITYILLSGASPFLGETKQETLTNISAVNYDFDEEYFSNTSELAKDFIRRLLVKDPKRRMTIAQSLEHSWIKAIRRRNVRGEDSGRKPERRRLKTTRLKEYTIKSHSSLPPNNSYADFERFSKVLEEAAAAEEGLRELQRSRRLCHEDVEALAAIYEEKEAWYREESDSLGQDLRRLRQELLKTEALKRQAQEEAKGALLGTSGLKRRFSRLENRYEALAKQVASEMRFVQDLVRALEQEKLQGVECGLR
Sequence of Protein kinase C epsilon type (Q02156 whole entry): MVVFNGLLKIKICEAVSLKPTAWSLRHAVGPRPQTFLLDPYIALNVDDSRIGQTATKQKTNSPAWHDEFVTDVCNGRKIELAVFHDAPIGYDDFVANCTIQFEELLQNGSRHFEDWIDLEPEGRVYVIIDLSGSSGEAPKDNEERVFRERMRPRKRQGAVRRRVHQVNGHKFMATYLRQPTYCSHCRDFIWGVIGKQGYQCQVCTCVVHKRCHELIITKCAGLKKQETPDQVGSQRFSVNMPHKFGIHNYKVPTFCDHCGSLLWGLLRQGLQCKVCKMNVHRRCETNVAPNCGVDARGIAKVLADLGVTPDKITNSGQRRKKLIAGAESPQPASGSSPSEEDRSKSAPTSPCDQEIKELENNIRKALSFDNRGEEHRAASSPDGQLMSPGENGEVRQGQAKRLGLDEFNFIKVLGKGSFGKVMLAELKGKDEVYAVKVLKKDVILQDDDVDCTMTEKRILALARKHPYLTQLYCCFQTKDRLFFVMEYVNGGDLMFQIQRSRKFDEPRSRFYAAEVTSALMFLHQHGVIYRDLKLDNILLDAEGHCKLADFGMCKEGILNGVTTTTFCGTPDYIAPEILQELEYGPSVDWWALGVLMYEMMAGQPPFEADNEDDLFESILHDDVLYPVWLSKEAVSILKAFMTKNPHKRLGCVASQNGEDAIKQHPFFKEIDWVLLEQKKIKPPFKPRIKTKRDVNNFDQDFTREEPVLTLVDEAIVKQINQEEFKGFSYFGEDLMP
Sequence of Ribosomal protein S6 kinase alpha-1 (Q15418 whole entry): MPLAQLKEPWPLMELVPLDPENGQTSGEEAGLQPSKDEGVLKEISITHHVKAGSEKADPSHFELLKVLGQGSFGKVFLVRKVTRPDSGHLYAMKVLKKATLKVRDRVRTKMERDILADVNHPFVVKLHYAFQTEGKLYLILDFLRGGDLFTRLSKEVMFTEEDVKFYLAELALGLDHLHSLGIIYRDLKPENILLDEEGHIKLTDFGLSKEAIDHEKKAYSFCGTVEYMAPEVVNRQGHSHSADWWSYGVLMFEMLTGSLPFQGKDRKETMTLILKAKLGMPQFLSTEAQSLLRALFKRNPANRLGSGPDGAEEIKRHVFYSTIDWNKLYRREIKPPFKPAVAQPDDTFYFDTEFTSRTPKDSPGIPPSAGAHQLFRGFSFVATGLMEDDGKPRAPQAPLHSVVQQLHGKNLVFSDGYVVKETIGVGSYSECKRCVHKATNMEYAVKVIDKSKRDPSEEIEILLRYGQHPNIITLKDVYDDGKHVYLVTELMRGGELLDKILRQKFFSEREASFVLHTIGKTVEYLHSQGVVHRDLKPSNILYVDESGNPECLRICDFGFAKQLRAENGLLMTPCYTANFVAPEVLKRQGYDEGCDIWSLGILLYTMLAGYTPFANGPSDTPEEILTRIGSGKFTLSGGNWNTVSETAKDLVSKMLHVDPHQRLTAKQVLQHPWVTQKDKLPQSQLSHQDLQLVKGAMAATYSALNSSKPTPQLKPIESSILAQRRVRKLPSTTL
Sequence of Tyrosine-protein kinase Yes (Homo sapiens) (P07947 2-543 limits assumed): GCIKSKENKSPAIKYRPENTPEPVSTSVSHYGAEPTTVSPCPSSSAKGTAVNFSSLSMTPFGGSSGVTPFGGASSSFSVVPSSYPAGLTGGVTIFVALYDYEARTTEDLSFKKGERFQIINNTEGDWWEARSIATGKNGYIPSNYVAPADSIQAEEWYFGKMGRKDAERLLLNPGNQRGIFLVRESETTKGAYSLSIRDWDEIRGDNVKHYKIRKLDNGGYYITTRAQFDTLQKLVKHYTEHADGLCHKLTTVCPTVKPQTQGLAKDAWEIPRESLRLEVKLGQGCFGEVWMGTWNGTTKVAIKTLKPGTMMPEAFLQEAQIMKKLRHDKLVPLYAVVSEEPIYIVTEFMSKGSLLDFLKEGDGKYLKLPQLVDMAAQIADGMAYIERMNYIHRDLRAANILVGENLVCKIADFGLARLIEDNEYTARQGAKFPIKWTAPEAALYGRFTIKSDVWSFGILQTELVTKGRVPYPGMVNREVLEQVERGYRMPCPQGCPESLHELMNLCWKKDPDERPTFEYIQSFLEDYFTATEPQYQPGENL

CCc1cc(Nc2nccc(-c3c(-c4ccc(OC)c(C(=O)Nc5c(F)cccc5F)c4)nc4ccccn34)n2)c(OC)cc1N1CCC(N2CCN(S(C)(=O)=O)CC2)CC1
IC50 (A673): > 30000 nM
IC50 (SK-N-MC): 43 nM
IC50 (MX1): 189 nM
IC50 (HeLa): > 20000 nM
Activity (COLO 205): Active
Activity (MCF7): Active
Activity (NCI-H929): inactive
inhibition in vivo at 30 mg/kg [1]: > 90%
inhibition (INH) [2]: >90%
IC50 [3]: > 25000 nM
IC50 [4]: 10000 nM
IC50 [5]: 6300 nM
inhibition [6]: 11%
inhibition [7]: 10%
inhibition [8]: 18%
inhibition [9]: 0%
inhibition [10]: 33%
inhibition [11]: 38%
inhibition [12]: 10%
inhibition [13]: 1%
inhibition [14]: 27%
IC50 [15]: 13 nM
IC50 [16]: 4340 nM
IC50 [17]: 16 nM
IC50 [18]: 701 nM
